The record followed here is ChEMBL document CHEMBL2034888, “Synthesis, anticonvulsant activity, and neuropathic pain-attenuating activity of N-benzyl 2-amino-2-(hetero)aromatic acetamides” (Bioorg Med Chem, 2012).

The test system of series [1] is Mus musculus. The series is described as follows: Toxicity in ip dosed NMRI mouse assessed as writhings at 130 mg/kg, ip after 30 mins. The series is classed as organism-based. Further details: dose 130 mg/kg, route intraperitoneal. The settings on record: in vivo, 0.5 h. A digest of the protocol:
(§1)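 Adult male NMRI mice were dosed ip. Whole-animal pharmacological observation was made at the stated mg/kg dose, recording tremors, convulsions, writhing, impaired gait or mortality. Timing was 30 min post-dose.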

Series [2] deals with Mus musculus. The series is described as follows: Anticonvulsant activity in ip dosed NMRI mouse assessed as protection against maximal electroshock-induced seizure after 30 mins postdose. The series is classed as functional. The settings on record: 0.5 h. A digest of the protocol:
(§2)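 Adult male NMRI mice given compound intraperitoneally; maximal electroshock seizure test run 30 min after dosing. Where a dose–response was run, ED50 in mg/kg was derived. Otherwise a minimal active dose was reported, or the percentage of mice protected at a single dose.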
Background: The maximal electroshock test induces tonic seizures with an electrical stimulus.

Series [3] relates to Mus musculus. As to the kind of experiment: Anticonvulsant activity in ip dosed NMRI mouse assessed as protection against 6 Hz psychomotor seizure after 30 mins. In kind it is functional. The conditions noted are these: 0.5 h. A digest of the protocol: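 Adult male NMRI mice dosed ip. Psychomotor seizures were induced by 6 Hz stimulation at 44 mA, 30 min after administration. ED50 in mg/kg was derived where determinable, otherwise a minimal active dose was reported.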

Series [4] has as its system Mus musculus. The series is described as follows: Toxicity in ip dosed NMRI mouse assessed as convulsions at 130 mg/kg, ip after 30 mins. In kind it is organism-based. Further details: dose 130 mg/kg, route intraperitoneal. The conditions noted are these: in vivo, 0.5 h. A digest of the protocol: as §1
Series [5] has as its system Mus musculus. As to the kind of experiment: Antinociceptive activity in ip dosed NMRI mouse neuropathic pain model assessed as protection against formalin-induced nociceptive behaviour after 30 mins. The series is classed as functional. The settings on record: 0.5 h. A digest of the protocol: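 Formalin test in adult male NMRI mice used as a prescreen for pain attenuation, 30 min after ip administration. ED50 in mg/kg was derived where possible. Otherwise the percent protected after a single stated dose was reported.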

Series [6] has as its system Mus musculus. As to the kind of experiment: Protective index, ratio of TD50 for NMRI mouse to ED50 for antinociceptive activity in ip dosed NMRI mouse neuropathic pain model. In kind it is functional.
The subject of series [7] is Mus musculus. As to the kind of experiment: Protective index, ratio of TD50 for NMRI mouse to ED50 for anticonvulsant activity in ip dosed NMRI mouse by maximal electroshock seizure test. The series is classed as functional.
Series [8] is described as follows: Neurotoxicity in ip dosed NMRI mouse after 30 mins by rotorod test. In kind it is toxicity, organism-based. The conditions noted are these: in vivo. In outline: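 Neurological impairment was scored by rotorod in adult male NMRI mice 30 min after ip dosing. TD50 in mg/kg was derived where possible, otherwise the maximal tolerated dose was given.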
A general note: Falling from the rotarod earlier than controls is read as motor impairment.

Series [9] relates to Mus musculus. The series is described as follows: Toxicity in ip dosed NMRI mouse assessed as tremors at 100 mg/kg, ip after 30 mins. The conditions noted are these: in vivo, 0.5 h. Further details: dose 100 mg/kg, route intraperitoneal. The series is classed as organism-based. In outline: as §1
The test system of series [10] is Mus musculus. As to the kind of experiment: Toxicity in ip dosed NMRI mouse assessed as impaired gait at 100 mg/kg, ip after 30 mins. The series is classed as organism-based. Further details: dose 100 mg/kg, route intraperitoneal. The conditions noted are these: in vivo, 0.5 h. In outline:
as §1

The test system of series [11] is Mus musculus. As to the kind of experiment: Anticonvulsant activity in NMRI mouse assessed as protection against maximal electroshock-induced seizure at 140 mg/kg, ip after 30 mins. In kind it is functional. The settings on record: route intraperitoneal. In outline: as §2
The nature of series [12]: Neurotoxicity in ip dosed albino CF-1 mouse by rotorod test. The series is classed as toxicity, organism-based. The settings on record: in vivo.
For series [13], the system named is Mus musculus. The series is described as follows: Anticonvulsant activity in ip dosed albino CF-1 mouse assessed as protection against maximal electroshock-induced seizure after 0.5 hrs. In kind it is functional. The settings on record: albino CF-1, ip.
Series [14] has as its system Mus musculus. As to the kind of experiment: Anticonvulsant activity in ip dosed albino CF-1 mouse assessed as protection against maximal electroshock-induced seizure. In kind it is functional. The conditions noted are these: albino CF-1, ip.
Series [15] is described as follows: Neurotoxicity in ip dosed albino CF-1 mouse by horizontal screen test. The conditions noted are these: in vivo. The series is classed as toxicity, organism-based.
Series [16] is described as follows: Neurotoxicity in ip dosed albino CF-1 mouse after 30 mins by rotorod test. In kind it is toxicity, organism-based. The settings on record: in vivo.

In the case of `NC(C(=O)NCc1ccccc1)c1ccc2ccccc2n1` (racemic), the Activity result with Mus musculus [1] and with Mus musculus [4] was “Toxic” each time. Also, the median effective dose (ED50) in the series with Mus musculus [2] was over 41 mg/kg; with Mus musculus [3], over 130 mg/kg; with Mus musculus [5], 54 mg/kg.
As to `NC(C(=O)NCc1ccccc1)c1cnc2ccccc2n1` (racemic), the ED50 in the series with Mus musculus [2] was over 120 mg/kg; in the series with Mus musculus [3], over 120 mg/kg; in the series on Mus musculus [5], 42 mg/kg.
With `NC(C(=O)NCc1ccccc1)c1ccco1` (racemic), the “Ratio TD50/ED50” value with Mus musculus [6] is over 5.1; with Mus musculus [7] it was over 1.8. Moreover, the ED50 is 85 mg/kg in the series on Mus musculus [2], over 150 mg/kg in the series with Mus musculus [3] and 29 mg/kg in the series on Mus musculus [5]. Further, the TD50 at 0.5 h in series [8] is over 150 mg/kg.
For the compound `Cc1ccc(C(N)C(=O)NCc2ccccc2)o1` (racemic), the values for the Activity result in the series on Mus musculus [9], in the series with Mus musculus [10] and in the series on Mus musculus [11] were “Toxic”, “Toxic” and 100%, respectively. Moreover, the minimal effective dose in the series on Mus musculus [2] (read-out: MED) was determined as 100 mg/kg. The ED50 is over 140 mg/kg with Mus musculus [3] and over 78 mg/kg with Mus musculus [5].
Regarding `CC(=O)NC(C(=O)NCc1ccccc1)c1cccs1` (racemic), in series [12], the TD50 stood at 30 mg/kg. The ED50 with Mus musculus [13] is 45 mg/kg.
On to `CC(=O)NC(C(=O)NCc1ccccc1)c1cc2ccccc2s1` (racemic), for which the TD50 in [12] worked out at 100 mg/kg. Besides, the ED50 in the series on Mus musculus [14] is 100 mg/kg.
For the compound `CC(=O)NC(C(=O)NCc1ccccc1)c1ccccc1` (racemic), the ED50 with Mus musculus [13] is 32 mg/kg. The compound also showed a TD50 in [15] of over 40 mg/kg.
In turn, `CC(=O)NC(C(=O)NCc1ccccc1)c1ccco1` (racemic) registered a TD50 at 0.5 h in series [16] of 40 mg/kg. In addition, the median effective dose (ED50) with Mus musculus [13] was determined as 10 mg/kg.
As for `CC(=O)NC(C(=O)NCc1ccccc1)c1ccccn1` (racemic), in [12], the TD50 came out at 25 mg/kg. For the same compound, the ED50 in the series with Mus musculus [13] turned out to be 11 mg/kg.
As for `CC(=O)NC(C(=O)NCc1ccccc1)c1cnccn1` (racemic), the TD50 at 0.5 h in series [16] amounted to 58 mg/kg. Also, in the series on Mus musculus [13], the median effective dose (ED50) was determined as 15 mg/kg.
The matching figures for `CC(=O)NC(C(=O)NCc1ccccc1)c1nccs1` (racemic): 69 mg/kg and 12 mg/kg.
Taken in the same sequence, the figures for `CC(=O)NC(C(=O)NCc1ccccc1)c1ccc(C)o1` (racemic) were 75 mg/kg and 19 mg/kg.
For `COC[C@@H](NC(C)=O)C(=O)NCc1ccccc1` [LACOSAMIDE], the “Ratio TD50/ED50” value with Mus musculus [6] is listed as 1.3; in the series on Mus musculus [7] it was 5.8. Also, the values for the ED50 in the series with Mus musculus [2], in the series on Mus musculus [3] and in the series on Mus musculus [5] were 3.3 mg/kg, 10 mg/kg and 15 mg/kg, respectively.
`CCC1(c2ccccc2)C(=O)NC(=O)NC1=O` [PHENOBARBITAL]: the ED50 with Mus musculus [2] was 22 mg/kg.
Still for that read-out and setting: for `CCCC(CCC)C(=O)[O-].[Na+]` [VALPROATE SODIUM] the value was 270 mg/kg.

Usually ED50 stands for the midpoint of the dose-response relation. As a reminder, the TD50 is the dose at which the toxic effect under study appears in half of the subjects. The low end stands for harm at a small dose, the high end for harm only at a large dose.
